Source: PMC10952047 (iScience, 2024)
No end group written: not given here.

Target: T1, CKR-1 (Caenorhabditis elegans, UniProt P91487)
T1 sequence (P91487 1-421): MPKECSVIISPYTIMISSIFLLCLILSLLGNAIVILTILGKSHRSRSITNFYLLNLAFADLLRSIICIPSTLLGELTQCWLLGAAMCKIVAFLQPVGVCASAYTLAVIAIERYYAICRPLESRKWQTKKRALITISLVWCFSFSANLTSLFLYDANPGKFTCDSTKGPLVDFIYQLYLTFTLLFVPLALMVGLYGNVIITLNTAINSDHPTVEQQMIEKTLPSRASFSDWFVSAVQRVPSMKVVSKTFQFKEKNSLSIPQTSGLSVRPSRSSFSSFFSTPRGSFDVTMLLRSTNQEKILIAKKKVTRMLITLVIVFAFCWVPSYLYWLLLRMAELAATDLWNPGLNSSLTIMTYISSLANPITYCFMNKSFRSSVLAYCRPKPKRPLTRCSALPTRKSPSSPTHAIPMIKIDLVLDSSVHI
Format: cell-based, C. elegans
Summary of the method: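 CKR-1 cDNA cloned into pGH19, and 50 ng sense cRNA injected per oocyte. Oocytes kept 2-3 days at 18°C in ND96. TEVC at -80 mV with 3 M KCl electrodes. Perfusion switched from ND96 to high-K+ bath (96 mM KCl, pH 7.3) to read […] Ca2+-gated Cl- currents evoked by synthetic peptide. Washout in high-K+, then ND96.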

DYRPLQF-NH2 [NLP-12a]
EC50: 26.5 nM
EC50 of NLP-12a relative to NLP-18a (ratio of EC50 values, X. laevis oocytes expressing CKR-1): approximately twice that of NLP-18a
